Screening data deposited in PubChem BioAssay by several laboratories.
Rows were chosen to be rich in hits. Some 2.3% of all compounds tested hit in one or more screens of this group.
Ecoli WT expand: growth inhibitors of wild-type E. coli, primary screen, strain BW25113, expanded library, OD600; hit rate 0.15% among 98,000; growth inhibition, % at 100 µM; OD600 absorbance;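 active means growth inhibition above about 50% at one test dose, limit read from the data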;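 further: growth measured after 20 h incubation at 37 °C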
tolC growth inh: growth inhibitors of E. coli tolC mutant, primary screen, strain BW25113 ΔtolC::kan, 384-well | AID 573, 2007 | OD615 | hit rate 2.2% among 65,000 | growth inhibition, % at 10 µM (by protocol);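 active means growth inhibition at or above a cutoff equal to the mean over every tested compound plus 3 SD, cut at about 60% in these data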;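 further: growth measured after 20 h incubation at 37 °C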
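test system = E. coli BW25113 ΔtolC::kan bacteria | medium = LB with kanamycin 50 µg/mL | signal = OD at 615 nm | schedule = 37 °C, 20 h exposure | evaluation = % inhibition of E. coli growth | compound dosing = one dose of 10 µM final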
AP ELISA ortho: alternative complement pathway inhibitors, primary screen, biochemical, ELISA, human serum, orthogonally pooled compounds; LPS-coated ELISA, C3 deposition; tested in compound mixtures; inhibition, % at 5 µM; hit rate 0.08% among 62,000;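 active means inhibition above 30% in each of the two pooled mixtures holding the compound, so the lower value exceeds 30%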;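 further: 0% = serum in Mg-EGTA without compound and 100% = EDTA serum blank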
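Assay system: human serum alternative complement pathway, C3 deposition on LPS-coated wells; Dosing: 5 µM per compound in ten-compound mixtures; Detection: Anti-C3 ELISA, OD 450 nm; Buffer or medium: Mg2+-EGTA GVB++ buffer containing human serum at 1:15 dilution; Timing: 1 h at 37 °C; Replication: two different pools per compound.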
HePTP inhibitor: inhibitors of human HePTP phosphatase, primary screen, biochemical, absorbance, leukemia target. inhibition, % at 20 µM. recombinant HePTP phosphatase activity, OD absorbance. Tyrosine-protein phosphatase non-receptor type 7 (Homo sapiens), P35236. hit rate 0.64% among 110,000; in the data active means inhibition above about 50%;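 further: plate controls were vehicle for no effect and reference inhibitor for full effect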
Target sequence (P35236 whole entry, looked up): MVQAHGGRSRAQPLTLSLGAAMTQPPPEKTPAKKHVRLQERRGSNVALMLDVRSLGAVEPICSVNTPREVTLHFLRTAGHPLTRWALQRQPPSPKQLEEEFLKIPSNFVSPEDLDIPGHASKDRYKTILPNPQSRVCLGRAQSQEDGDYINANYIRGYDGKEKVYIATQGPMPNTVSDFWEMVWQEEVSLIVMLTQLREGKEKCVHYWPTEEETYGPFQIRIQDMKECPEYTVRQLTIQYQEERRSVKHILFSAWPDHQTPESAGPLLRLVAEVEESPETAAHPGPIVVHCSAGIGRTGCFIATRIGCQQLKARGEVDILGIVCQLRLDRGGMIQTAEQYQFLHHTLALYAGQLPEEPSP
PLAP activator: PLAP enzyme activators, biochemical, luminescence, HTS; hit rate 1.2% among 96,000; AID 696, 2007; Alkaline phosphatase, placental type (Homo sapiens), P05187; activation fold at 20 µM; purified PLAP enzyme, luminescent substrate read-out; active compounds read high; in the data active means activation fold above about 2
* = called active by the depositor; nt = no result shown; ! = not confirmed by another sample.

SMILES	Ecoli WT expand	tolC growth inh	AP ELISA ortho	HePTP inhibitor	PLAP activator
CCOc1ccc(NC(=O)N(CCC(C)C)C2CCN(C(C)=O)CC2)cc1	0	nt	nt	nt	2*
COc1ccc(/C(O)=C2/C(=O)C(=O)N(CCCCCC(=O)O)C2c2ccc([N+](=O)[O-])cc2)cc1 (centres undefined)	nt	nt	nt	3	nt
Cc1sc2nc(-c3ccc(-c4cccc([N+](=O)[O-])c4)o3)[nH]c(=O)c2c1C	nt	nt	nt	-11	nt
CC1CCN(C(=O)C2CCN(CCCc3ccccc3)CC2)CC1	-4	10	1	5	2.2*
COc1cc(/C=C2\C(=O)NC(=S)N(c3ccccc3)C2=O)cc([N+](=O)[O-])c1O	nt	nt	nt	59*	nt
O=C1CC(c2ccco2)CC(O)=C1C=Nc1ccc(Br)cc1 (centres undefined)	-3	nt	nt	nt	0.7
N#C/C(=C/c1ccc(O)c([N+](=O)[O-])c1)C(=O)Nc1cccc(Br)c1	nt	nt	nt	102*	nt
O=C(N/N=C/c1ccccn1)c1ccc(O)cc1O	nt	nt	nt	-9	nt
COc1ccc(OC)c(C(c2c(C)[nH]n(-c3ccccc3)c2=O)c2c(C)[nH]n(-c3ccccc3)c2=O)c1	nt	nt	nt	104*	nt
CCOCCCn1c(-c2ccc(Cl)cc2)n[nH]c1=S	-5	nt	nt	nt	2.4*
CCOC(=O)CSc1nnc(CSc2nc3sc4c(c3c(=O)[nH]2)CCC4)n1-c1ccccc1	-7	nt	nt	nt	2*
COc1cc(Br)cc(/C=N/NC(=O)COc2cccc(Cl)c2)c1O	nt	nt	nt	99*	nt
Cc1ccc(OCc2nc(C#N)c(NCc3ccc4c(c3)OCO4)o2)cc1	-11	81*	7	4	1.2
COc1c(Cl)cc(C(=O)Nc2nc(-c3ccccc3)cs2)cc1Cl	nt	nt	nt	-15	nt
O=C(N/N=C/c1ccccc1C(F)(F)F)c1ccc(CN2CCOCC2)cc1	nt	nt	nt	10	nt
COc1ccc2nc(NCCCNC(=O)c3cc(OC)c(OC)c(OC)c3)c(C#N)cc2c1	7	8	3	8	2.4*
O=C(CN(Cc1ccccc1)S(=O)(=O)c1ccc(Br)cc1)N/N=C/c1c(O)ccc2ccccc12	nt	nt	nt	6	nt
Cn1c(N)c(C(=O)c2cc(-c3ccccn3)nc3ccccc23)c(=O)[nH]c1=O	2	-12	7	7	2*
C=CCOc1ccc(/C=C2/C(=O)NN(c3ccc(C(=O)OCC)cc3)C2=O)cc1OC	nt	nt	nt	60*	nt
COc1ccc(C)cc1NC(=O)CN1CCN(c2ccccc2F)CC1	-5	27	15	44	1.4
O=C(NNC1=C(C(=O)C(F)(F)F)CCC1)c1ccccc1Cl	26	nt	nt	nt	2.1*
CCOc1ccc2nc(NCCNC(=O)Nc3ccccc3)c(C#N)cc2c1	-6	9	11	12	1.5
Cc1cccc(CC2CC(=O)N(c3ccc(Cl)c(Cl)c3)C2=O)c1 (centres undefined)	nt	nt	nt	-9	nt
O=C(CS(=O)(=O)c1ccccc1)Nc1nc(-c2ccccc2)cs1	-5	100*	14	2	1.3
O=C(CSc1nnc2n(C3CCCC3)c(=O)c3ccccc3n12)N1CCCCCC1	-4	1	-2	10	1.6
SMILES	Ecoli WT expand	tolC growth inh	AP ELISA ortho	HePTP inhibitor	PLAP activator
Clc1ccc(C2=Nn3c(nnc3-c3n[nH]c4c3CCC4)SC2)cc1Cl	11	99*	13	5	nt
COc1cc(/C=C2/SC(=S)NC2=O)cc(Cl)c1OCc1ccccc1F	nt	nt	nt	-2	nt
CC(=O)OCCNC(=O)/C(=C\c1ccc2c(c1)OCO2)NC(=O)c1ccco1	nt	nt	nt	5	nt
Cc1ccc(-c2csc(C3C(N)=NC(S)=C(C#N)C34CCCCC4)n2)cc1 (centres undefined)	-11	nt	nt	nt	2.4*
Cc1cnnn1-c1ccc(C(=O)CCl)cc1	98*	nt	nt	nt	1.2
Cc1cc(N2CCN(C(c3ccccc3)c3ccccc3)CC2)n2ncnc2n1	1	82*	5	2	1.4
CCN(CC(=O)Nc1ccccc1Br)Cc1nc2ccccc2c(=O)[nH]1	6	nt	nt	nt	2.3*
Cc1cc(F)ccc1S(=O)(=O)Nc1ccccc1C(=O)Nc1ccccc1N1CCOCC1	-18	nt	nt	nt	1.2
CCCOc1c(Cl)cc(/C=C2/SC(=S)NC2=O)cc1OC	nt	nt	nt	-2	nt
Cc1c(C(=O)Nc2cc(C(F)(F)F)cc(C(F)(F)F)c2)oc2ccccc12	nt	nt	nt	-1	nt
CCC(CC)c1nnc(NC(=O)c2c(-c3ccccc3)noc2C)s1	-2	79*	11	-5	1.3
O=C(O/N=C(/c1ccncc1)c1ccc([N+](=O)[O-])cc1)c1cccc(F)c1	nt	nt	nt	-17	nt
CCCCCC(=O)Nc1ccccc1N1CCN(c2ccccc2)CC1	-3	68*	22	8	1.2
CCCOc1ccc(C(=S)N2CCN(c3cccc(Cl)c3)CC2)cc1	nt	nt	nt	-9	nt
CCc1ccc(N2CC(C(=O)Nc3cccc(C(F)(F)F)c3)CC2=O)cc1 (centres undefined)	nt	nt	nt	-9	nt
Cc1cccc(NC(=O)c2cc3n(n2)C(C(F)(F)F)CC(c2ccc4c(c2)OCO4)N3)c1 (centres undefined)	-13	68*	1	12	0.9
Cc1ccc2cccc(NC(=O)C(F)(F)F)c2n1	nt	-9	0	3	1.2
CC1CCc2c(sc(NC(=O)c3ccccc3)c2C(N)=O)C1 (centres undefined)	nt	nt	nt	5	nt
COc1ccc(Nc2cc(=O)n(C3CCCCC3)c(=O)[nH]2)c(OC)c1	0	-10	7	9	1
NC(=O)c1ccc(NC(=O)c2cccc(Cl)c2)cc1	nt	nt	nt	-1	nt
O=C(Nc1ccc(CN2CCOCC2)cc1)c1ccc(-c2ccc(Br)cc2)o1	-14	100*	9	6	1.5
Cn1c(C(=O)NCCCN2CCN(c3ccccc3F)CC2)cc2c(=O)n(C)c3ccccc3c21	-2	32	5	12	2.3*
COc1cc(C(=O)O)c(-n2c(C)ccc2C)cc1OC	nt	nt	nt	41	nt
O=C(c1cccnc1)N1N=C(c2ccncc2)CC1(O)C(F)(F)F (centres undefined)	nt	nt	nt	-17	nt
COc1ccc(-n2c(N)c(C(=O)NCC3CCCO3)c3nc4ccccc4nc32)c(OC)c1 (centres undefined)	-7	26	-1	2	2*
SMILES	Ecoli WT expand	tolC growth inh	AP ELISA ortho	HePTP inhibitor	PLAP activator
Cc1nn(-c2ccccc2)c2sc(C(=O)N(CC(=O)NC(C)(C)C)Cc3ccco3)cc12	-9	75*	15	5	1.4
CCOC(=O)c1ccc(NC(=O)CN(c2ccccc2OCC)S(=O)(=O)c2ccccc2)cc1	nt	nt	nt	104*	nt
O=C1CC(O)(C(F)F)Oc2ccc3ccccc3c21 (centres undefined)	15	34	17	4	0.8
Cc1sc(NC(=O)c2ccco2)c(CN2CCN(c3ccccn3)CC2)c1C	-6	63*	16	9	1.2
O=C1N=C(N=Nc2c(O)[nH]c3ccccc23)S/C1=C/c1ccc(Br)cc1	nt	nt	nt	103*	nt
COc1ccccc1N1C(=O)NC(=O)C(=Cc2cc(OC)c(O)c([N+](=O)[O-])c2)C1=O	nt	nt	nt	-2	nt
COc1ccc(CN(C(=O)c2cccc(F)c2)C2CC(=O)N(c3ccccc3)C2=O)cc1 (centres undefined)	nt	nt	nt	-12	nt
